Laboratory results published in ChEMBL document CHEMBL1155297, “Synthesis, antimicrobial and antioxidant activities of substituted pyrazoles, isoxazoles, pyrimidine and thioxopyrimidine derivatives” (2009).

Columns and labels:
Format in all cases: functional
[1] = tested on: Fusarium solani; test: Antifungal activity against Fusarium solani NCIM 1330 at 100 ug/disk after 48 hrs by agar disk diffusion method; conditions: NCIM 1330, 48 h, read-out: IZ
Summary of the method: (§1)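 Fungal disc diffusion on nutrient agar plates pre-inoculated with each fungus. 6 mm sterile paper discs carried the compound in DMSO at the stated amount per disc. Plates were held at 37 °C, and inhibition-zone diameter was measured after 48 h. Values are the mean of three independent triplicate readings.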

[2] = Antioxidant activity assessed as nitric oxide production at 100 uM after 120 mins by Griess reagent method
Summary of the method: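 Nitric oxide assay with Griess read-out. At intervals, 0.5 ml of incubation solution was mixed with 0.5 ml Griess reagent (1% sulfanilamide, 0.1% N-naphthylethylenediamine dihydrochloride, 2% o-phosphoric acid in water). The control received an equal amount of solvent and was handled identically.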

[3] = tested on: Proteus vulgaris; test: Antibacterial activity against Proteus vulgaris NCIM 2027 at 100 ug/disk after 24 hrs by agar disk diffusion method; conditions: NCIM 2027, 24 h, read-out: IZ
Summary of the method: (§2)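 Agar disc diffusion on nutrient agar plates pre-inoculated with each bacterium. Sterile 6 mm filter-paper discs were moistened with compound in DMSO at the stated per-disc amount. Plates were incubated at 37 °C, and the growth-inhibition zone diameter was read after 24 h. Each determination was run in triplicate, and the mean of three independent readings is reported.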

[4] = tested on: Curvularia lunata; test: Antifungal activity against Curvularia lunata NCIM 716 at 100 ug/disk after 48 hrs by agar disk diffusion method; conditions: NCIM 716, 48 h, read-out: IZ; summary of the method: as §1
[5] = tested on: Aspergillus niger; test: Antifungal activity against Aspergillus niger NCIM 596 at 200 ug/disk after 48 hrs by agar disk diffusion method; conditions: NCIM 596, 48 h, read-out: IZ; summary of the method: as §1
[6] = tested on: Fusarium solani; test: Antifungal activity against Fusarium solani NCIM 1330 at 200 ug/disk after 48 hrs by agar disk diffusion method; conditions: NCIM 1330, 48 h, read-out: IZ; summary of the method: as §1
[7] = tested on: Proteus vulgaris; test: Antibacterial activity against Proteus vulgaris NCIM 2027 at 200 ug/disk after 24 hrs by agar disk diffusion method; conditions: NCIM 2027, 24 h, read-out: IZ; summary of the method: as §2
[8] = tested on: Staphylococcus aureus; test: Antibacterial activity against Staphylococcus aureus NCIM 5021 at 200 ug/disk after 24 hrs by agar disk diffusion method; conditions: NCIM 5021, 24 h, read-out: IZ; summary of the method: as §2
[9] = tested on: Bacillus subtilis; test: Antibacterial activity against Bacillus subtilis NCIM 2063 at 200 ug/disk after 24 hrs by agar disk diffusion method; conditions: NCIM 2063, 24 h, read-out: IZ; summary of the method: as §2
[10] = tested on: Bacillus subtilis; test: Antibacterial activity against Bacillus subtilis NCIM 2063 at 100 ug/disk after 24 hrs by agar disk diffusion method; conditions: NCIM 2063, 24 h, read-out: IZ; summary of the method: as §2
[11] = tested on: Aspergillus niger; test: Antifungal activity against Aspergillus niger NCIM 596 at 100 ug/disk after 48 hrs by agar disk diffusion method; conditions: NCIM 596, 48 h, read-out: IZ; summary of the method: as §1
[12] = tested on: Radical scavenging activity; test: Antioxidant activity assessed as DPPH free radical scavenging activity at 100 uM after 20 mins
Summary of the method: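 DPPH scavenging: compound solutions were added to DPPH in dioxane/ethanol and kept at ambient temperature for 20 min. Absorbance was read at 517 nm. The test–control difference was expressed as percent DPPH radical scavenging.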

[13] = tested on: Curvularia lunata; test: Antifungal activity against Curvularia lunata NCIM 716 at 200 ug/disk after 48 hrs by agar disk diffusion method; conditions: NCIM 716, 48 h, read-out: IZ; summary of the method: as §1
[14] = tested on: Klebsiella pneumoniae; test: Antibacterial activity against Klebsiella pneumoniae NCIM 2957 at 100 ug/disk after 24 hrs by agar disk diffusion method; conditions: NCIM 2957, 24 h, read-out: IZ; summary of the method: as §2
[15] = tested on: Staphylococcus aureus; test: Antibacterial activity against Staphylococcus aureus NCIM 5021 at 100 ug/disk after 24 hrs by agar disk diffusion method; conditions: NCIM 5021, 24 h, read-out: IZ; summary of the method: as §2
[16] = tested on: Klebsiella pneumoniae; test: Antibacterial activity against Klebsiella pneumoniae NCIM 2957 at 200 ug/disk after 24 hrs by agar disk diffusion method; conditions: NCIM 2957, 24 h, read-out: IZ; summary of the method: as §2

SMILES | zone of inhibition at 100 µg/disc [1] | inhibition [2] | zone of inhibition at 100 µg/disc [3] | zone of inhibition at 100 µg/disc [4] | zone of inhibition at 200 µg/disc [5] | zone of inhibition at 200 µg/disc [6] | zone of inhibition at 200 µg/disc [7] | zone of inhibition at 200 µg/disc [8] | zone of inhibition at 200 µg/disc [9] | zone of inhibition at 100 µg/disc [10] | zone of inhibition at 100 µg/disc [11] | inhibition [12] | zone of inhibition at 200 µg/disc [13] | zone of inhibition at 100 µg/disc [14] | zone of inhibition at 100 µg/disc [15] | zone of inhibition at 200 µg/disc [16]
NC1=NC(=O)N=C(N)C1C(CS(=O)(=O)c1ccc(Cl)cc1)S(=O)(=O)c1ccc(Cl)cc1 (stereo unspecified) | 17 mm | 35.9% | 17 mm | 19 mm | 19 mm | 20 mm | 19 mm | 24 mm | 25 mm | 23 mm | 16 mm | 35.8% | 23 mm | 18 mm | 22 mm | 20 mm
Cc1ccc(S(=O)(=O)CC(C2C(=N)ON=C2N)S(=O)(=O)c2ccc(C)cc2)cc1 (stereo unspecified) | 28 mm | 81.5% | 24 mm | 28 mm | 29 mm | 31 mm | 25 mm | 27 mm | 29 mm | 26 mm | 26 mm | 80.8% | 30 mm | 25 mm | 26 mm | 27 mm
NC1=NC(=S)N=C(N)C1C(CC(=O)c1ccc(Cl)cc1)C(=O)c1ccc(Cl)cc1 (stereo unspecified) | 19 mm | 43.4% | 20 mm | 17 mm | 20 mm | 22 mm | 22 mm | 26 mm | 25 mm | 23 mm | 15 mm | 41.6% | 21 mm | 19 mm | 25 mm | 22 mm
Cc1ccc(S(=O)(=O)CC(C2C(N)=NC(=O)N=C2N)S(=O)(=O)c2ccc(C)cc2)cc1 (stereo unspecified) | 13 mm | 27.9% | 16 mm | 16 mm | 15 mm | 16 mm | 18 mm | 23 mm | 24 mm | 22 mm | 11 mm | 28.1% | 18 mm | 17 mm | 21 mm | 19 mm
CN1C(=N)C(C(CS(=O)(=O)c2ccc(Cl)cc2)S(=O)(=O)c2ccc(Cl)cc2)C(=N)N(C)C1=O (stereo unspecified) | 16 mm | 30.2% | 11 mm | 17 mm | 17 mm | 19 mm | 13 mm | 18 mm | 17 mm | 15 mm | 15 mm | 31.6% | 21 mm | 12 mm | 16 mm | 14 mm
Cc1ccc(S(=O)(=O)CC(C2C(=N)N(C)C(=O)N(C)C2=N)S(=O)(=O)c2ccc(C)cc2)cc1 (stereo unspecified) | 11 mm | 24.6% | 8 mm | 13 mm | 13 mm | 14 mm | 10 mm | 13 mm | 14 mm | 12 mm | 10 mm | 24.8% | 16 mm | 9 mm | 11 mm | 11 mm
